M5 ag: human M5 muscarinic receptor agonists, primary screen, CHO-K1 cells, Fluo-8 calcium fluorescence. CHO-K1 hM5 cells; 0% DMSO wells, 100% maximal acetylcholine response. Muscarinic acetylcholine receptor M5 (Homo sapiens), P08912. 0.19% of 360,000 active. activation, % at 3 µM;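 active means activation above the run's mean over test compounds plus 3 SD, cut at about 23% in these data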;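 further: signal is peak over basal fluorescence ratio across the kinetic read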
CHRM4 PAM: human M4 muscarinic receptor positive allosteric modulators, primary screen, CHO-K1 cells, Fluo-8 calcium fluorescence; Muscarinic acetylcholine receptor M4 (Homo sapiens), P08173; CHO-K1 hM4/Gqi5, ACh EC20; 0% = ACh EC20, 100% = maximal ACh; activation, % at 3 µM; 0.4% of 360,000 active; AID 624126, 2012;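 active means activation above its plate's cutoff, the mean activation of sample wells plus 3 SD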
Target sequence (P08173 whole entry, looked up): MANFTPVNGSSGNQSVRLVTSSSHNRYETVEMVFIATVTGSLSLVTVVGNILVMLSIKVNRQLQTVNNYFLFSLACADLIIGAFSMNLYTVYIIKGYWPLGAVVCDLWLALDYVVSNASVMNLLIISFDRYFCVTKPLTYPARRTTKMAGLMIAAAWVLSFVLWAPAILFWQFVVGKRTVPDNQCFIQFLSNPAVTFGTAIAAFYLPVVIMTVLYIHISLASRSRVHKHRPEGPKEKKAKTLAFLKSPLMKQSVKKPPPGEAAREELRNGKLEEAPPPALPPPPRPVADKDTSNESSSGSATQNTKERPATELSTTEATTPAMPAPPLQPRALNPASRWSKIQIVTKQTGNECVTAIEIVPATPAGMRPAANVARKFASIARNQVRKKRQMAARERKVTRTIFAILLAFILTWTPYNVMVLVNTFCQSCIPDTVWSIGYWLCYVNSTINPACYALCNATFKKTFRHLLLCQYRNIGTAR
M4 antag: human M4 muscarinic receptor antagonists, primary screen, CHO cells, Fluo-8 calcium fluorescence; 0.73% of 360,000 active; CHO-hM4 cells, ACh EC80; inhibition, % at 3 µM; Muscarinic acetylcholine receptor M4 (Homo sapiens), P08173;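 active means inhibition above its plate's cutoff, the mean inhibition of sample wells plus 3 SD, cut at about 27% in these data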;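 further: 0% = acetylcholine EC80 with DMSO and 100% = DMSO without agonist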
M5 PAM: human M5 muscarinic receptor positive allosteric modulators, primary screen, CHO-K1 cells, Fluo-8 calcium fluorescence | Muscarinic acetylcholine receptor M5 (Homo sapiens), P08912 | CHO-K1 hM5, ACh EC20 PAM; 0% = ACh EC20, 100% = ACh EC100 | activation, % at 3 µM | 0.3% of 360,000 active | AID 624038, 2012;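 active means activation above the run cutoff, the mean activation of all test compounds plus 3 SD, cut at about 18% in these data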
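Assay system: CHO-K1 hM5 cells. Also added: acetylcholine at EC20 concentration, added after compound. Dosing: 3 µM, single dose. Times: compound preincubation 140 s before EC20 acetylcholine addition. Signal: Fluo-8 calcium fluorescence. Measure: % activation relative to EC20 and EC100 ACh responses. Repeats: singlicate, one well per test compound.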
CHRM5 antagonist: human M5 muscarinic receptor antagonists, primary screen, CHO cells, Fluo-8 calcium fluorescence. Muscarinic acetylcholine receptor M5 (Homo sapiens), P08912. CHO-hM5 cells, ACh EC80. inhibition, % at 3 µM. 0.59% of 360,000 active. AID 624040, 2012;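 active means inhibition above a per-plate cutoff, the mean of that plate's test compounds plus 3 SD, cut at about 27% in these data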;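 further: 0% = acetylcholine EC80 with DMSO and 100% = DMSO without agonist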
M4 ag: human M4 muscarinic receptor agonists, primary screen, CHO-K1 cells, Fluo-8 calcium fluorescence | CHO-K1 hM4/Gqi5; vehicle 0%, full acetylcholine response 100% | activation, % at 3 µM | 0.14% of 360,000 active | AID 624127, 2012;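 active means activation above the run mean over all test wells plus 3 SD, cut at about 32% in these data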;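 further: peak over basal fluorescence ratio per well then scaled between controls; 0% = DMSO wells and 100% = acetylcholine at EC100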
Starred values were filed as active, the others as inactive. The list is not random: actives were taken first. Their share in the collection is about 1.8%.

SMILES | M5 ag | CHRM4 PAM | M4 antag | M5 PAM | CHRM5 antagonist | M4 ag
CCCCCn1nnnc1-c1nc2cc(C)c(C)cc2[nH]c1=O | 2 | 4 | -10 | -3 | 3 | 0
COc1ccccc1C(=O)COC(=O)c1cccs1 | -1 | 4 | -4 | 1 | 12 | 2
CCCCc1cc(=O)oc2cc(OCc3cc(OC)c(OC)c(OC)c3)c(Cl)cc12 | -2 | 16* | -4 | 13 | 0 | 3
CC(=O)Nc1c(O)nc(SCC(=O)Nc2cccc(C)c2)[nH]c1=O | 4 | 42* | -3 | 1 | 1 | 2
Cn1cc(S(=O)(=O)N2CCc3ccccc32)cc1C(=O)NC(C)(C)C | 10 | -12 | 37* | -22 | 41* | 24
Cc1ccc(Cc2c(-c3ccc(F)cc3)nc3cc(C)ccn23)cc1 | -1 | -6 | 13 | -5 | -1 | -2
CCOc1ccc2nc(NC(=O)Nc3ccccc3)sc2c1 | -1 | -5 | 5 | -6 | 2 | 5
Cc1ccc(NC(=O)COC(=O)CCc2nc3ccccc3c(=O)[nH]2)c(Br)c1 | -4 | 25* | -13 | 1 | -2 | 1
COc1cc(/C=C2\SC(=Nc3ccccc3)NC2=O)cc(Cl)c1O | 64* | -22 | 44* | -20 | 45* | 84*
Cc1ccc2c(c1)C(=O)C(=O)N2Cc1ccc(C(F)(F)F)cc1 | 44* | -3 | -5 | 7 | -1 | 32*
Cc1ccccc1-c1noc(N)c1C#N | -2 | 43* | -9 | 25* | -8 | 1
Cc1ccccc1CSCC(=O)Nc1ccccc1F | -3 | 4 | 13 | -2 | 4 | 0
COc1cc(C(=O)Nc2cccc(C(C)=O)c2)cc(OC)c1OC | 3 | -2 | -1 | 0 | 5 | 5
NC(=O)C(c1ccccc1)C1CCCC1 (stereo not drawn) | -1 | 5 | -1 | -3 | -11 | 1
O=C(COc1ccc(Br)cc1)N1CCOCC1 | 0 | 4 | -11 | 18* | -19 | 1
CC(=O)Nc1ccc(/C(C)=N/Nc2nc(N3CCOCC3)nc(N3CCOCC3)n2)cc1 | -1 | -2 | 6 | -9 | 12 | 1
CCC/C(O)=C1\C(=O)CC(C)(C)CC1=Nc1ccc(OC)cc1 | -1 | -2 | 0 | 6 | 4 | -2
O=C(CN1CCN(c2cccc(C(F)(F)F)c2)CC1)NCc1ccccc1 | 1 | 4 | -11 | 16 | 2 | 1
C[C@H](O)[C@@H]1C(=O)N2CCc3c([nH]c4ccccc34)[C@@H]2C[C@@H]1N(C)S(=O)(=O)c1ccccc1 | 1 | -3 | -19 | -1 | -6 | 7
CCN1C(=NCCCCO)N[C@@H](c2cccc(F)c2)C(C(=O)OC)=C1C | -6 | 23* | -11 | 5 | -1 | 0
O=C(O)C1CCCCC1C(=O)NCCCn1ccnc1 (stereo not drawn) | -2 | -7 | 16 | -1 | 1 | 0
COc1ccc(NC(=S)Nc2cccc([N+](=O)[O-])c2)cc1 | 2 | 3 | 6 | -2 | 0 | 4
O=[N+]([O-])c1ccc(Nc2ccc(Cl)cc2)nc1 | -4 | -13 | 5 | -15 | 31* | 8
CC(=O)NNC(=O)C(O)(c1ccccc1)c1ccccc1 | -1 | -2 | 4 | 1 | -6 | 0
Cc1ccc(NS(=O)(=O)c2ccc(C(=O)N3CCC3)cc2)cc1 | 7 | -4 | 8 | -10 | 11 | 5
SMILES | M5 ag | CHRM4 PAM | M4 antag | M5 PAM | CHRM5 antagonist | M4 ag
CCCCN(CC)Cc1c(O)ccc2c(-c3ccccc3)cc(=O)oc12 | -12 | -26 | 28* | 3 | 4 | 0
Cc1cc(C)n(S(=O)(=O)c2ccc(C(C)(C)C)cc2)n1 | -11 | -29 | 29* | -22 | -5 | 1
CN1CCCC(C#CC(O)(c2ccccc2)c2ccccc2)C1 (stereo not drawn) | -11 | -24 | 74* | -20 | 98* | 1
COc1ccccc1NC(=O)C(C)OC(=O)c1cccc(-n2cnnn2)c1 (stereo not drawn) | -2 | 9 | 6 | 1 | -2 | 4
CCOC(=O)C1=NN(c2ccccc2)C2C(=O)N(c3ccccc3OC)C(=O)C12 (stereo not drawn) | -2 | -1 | 7 | -13 | 27* | 1
COC(=O)C1=NN(c2ccc(C)cc2)C2(S1)SC(C(C)=O)=C(C)N2c1ccccc1 (stereo not drawn) | -1 | 0 | 22 | 21* | 0 | 2
O=C(Nc1nc2ccc(F)cc2s1)C1CCN(S(=O)(=O)c2cc([N+](=O)[O-])ccc2Cl)CC1 | -2 | -6 | 27* | -18 | 44* | 10
CN(C(=O)CN1C(=O)S/C(=C\c2ccccc2)C1=O)C1CCS(=O)(=O)C1 (stereo not drawn) | 0 | 6 | -1 | 4 | -1 | 1
CC1Cc2nc(SCC(=O)c3ccccc3)n(Cc3ccccc3)c(=O)c2S1 (stereo not drawn) | -4 | -5 | -3 | -5 | 1 | 4
O=C(O)CSCC(=O)N1N=C2/C(=C/c3ccccc3)CCCC2C1c1ccccc1 (stereo not drawn) | -2 | 16* | -40 | 1 | 1 | 1
CCCCOc1ccc(Br)cc1CSC(=N)N | 1 | -10 | 26* | -18 | 40* | 10
CC1OC2CC(=O)OC2C2=C1C(=O)c1c(O)cccc1C2=O (stereo not drawn) | 20 | 6 | 29* | 2 | 45* | 8
CCN(CC)CCCN(C(=O)c1ccccc1C)c1nc(-c2ccc(OC)cc2)cs1 | -13 | 0 | -4 | 12 | 7 | 1
Cc1ccc(C)c(CN2C(=O)CSc3ccc(C(=O)NCCN4CCOCC4)cc32)c1 | -5 | 1 | 4 | -4 | 3 | 2
COC(=O)[C@@]1(Cc2ccccc2)[C@H]2C(=O)N(C)C(=O)[C@H]2[C@H]2CN=C(SCC(=O)c3ccccc3)N21 | 0 | -2 | 8 | -1 | 2 | 1

Assay outcomes as filed in PubChem.
